From ChEMBL document CHEMBL1165943, “Design and synthesis of new anticancer pyrimidines with multiple-kinase inhibitory effect” (Bioorg Med Chem, 2010)

What was measured:
Format in all cases: functional
[1] = system: HL-60(TB); assay: Cytotoxicity against human HL-60(TB) cells assessed as cell growth at 10 uM; details: for growth at 10 µM: Homo sapiens, HL-60, read-out: Activity
How it was run: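 Single-concentration 10 µM screen of HL-60(TB) within the 60-line panel, grown in RPMI 1640 with 5% FBS. The drug from DMSO stock is incubated 48 h at 37 °C, settled cells are TCA-fixed and SRB-stained, and absorbance is read at 515 nm. Percent growth is reported, and inhibition % is taken as 100 minus growth %.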

[2] = system: K562; assay: Cytotoxicity against human K562 cells assessed as cell growth at 10 uM; details: for growth at 10 µM: Homo sapiens, K562, read-out: Activity
How it was run: (§1)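 Single-dose screen at 10 μM across the 60-cell-line panel. Cells grown in RPMI 1640 with 5% FBS and 2 mM L-glutamine, seeded at 5,000–40,000 cells/well according to doubling time, and treated 24 h later. Exposure lasted 48 h at 37 °C, 5% CO₂. Adherent cells were fixed with cold TCA, suspension cells were fixed settled, and both were stained with SRB and read at 515 nm. Growth % was recorded, with inhibition % = 100 − growth %.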

[3] = system: EKVX; assay: Cytotoxicity against human EKVX cells assessed as cell growth at 10 uM; details: for growth at 10 µM: Homo sapiens, EKVX, read-out: Activity
How it was run: (§2)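 Single-concentration screen at 10 μM across the 60-cell-line panel (nine tissue types); growth percentage recorded per cell line, with inhibition taken as 100 minus growth percentage.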

[4] = system: HOP-62; assay: Cytotoxicity against human HOP62 cells assessed as cell growth at 10 uM; details: for growth at 10 µM: Homo sapiens, HOP-62, read-out: Activity; how it was run: as §2
[5] = system: NCI-H226; assay: Cytotoxicity against human NCI-H226 cells assessed as cell growth at 10 uM; details: for growth at 10 µM: Homo sapiens, NCI-H226, read-out: Activity; how it was run: as §1
[6] = system: NCI-H23; assay: Cytotoxicity against human NCI-H23 cells assessed as cell growth at 10 uM; details: for growth at 10 µM: Homo sapiens, NCI-H23, read-out: Activity; how it was run: as §1
[7] = system: NCI-H322M; assay: Cytotoxicity against human NCI-H322M cells assessed as cell growth at 10 uM; details: for growth at 10 µM: Homo sapiens, NCI-H322M, read-out: Activity; how it was run: as §1
[8] = system: COLO 205; assay: Cytotoxicity against human COLO205 cells assessed as cell growth at 10 uM; details: for growth at 10 µM: Homo sapiens, COLO 205, read-out: Activity; how it was run: as §2
[9] = system: HCT-116; assay: Cytotoxicity against human HCT116 cells assessed as cell growth at 10 uM; details: for growth at 10 µM: Homo sapiens, HCT-116, read-out: Activity; how it was run: as §2
[10] = system: HCT-15; assay: Cytotoxicity against human HCT15 cells assessed as cell growth at 10 uM; details: for growth at 10 µM: Homo sapiens, HCT-15, read-out: Activity; how it was run: as §2
[11] = system: HT-29; assay: Cytotoxicity against human HT-29 cells assessed as cell growth at 10 uM; details: for growth at 10 µM: Homo sapiens, HT-29, read-out: Activity; how it was run: as §2
[12] = system: KM12; assay: Cytotoxicity against human KM12 cells assessed as cell growth at 10 uM; details: for growth at 10 µM: Homo sapiens, KM12, read-out: Activity; how it was run: as §1
[13] = system: SW-620; assay: Cytotoxicity against human SW620 cells assessed as cell growth at 10 uM; details: for growth at 10 µM: Homo sapiens, SW-620, read-out: Activity; how it was run: as §1
[14] = system: SF-268; assay: Cytotoxicity against human SF268 cells assessed as cell growth at 10 uM; details: for growth at 10 µM: Homo sapiens, SF-268, read-out: Activity; how it was run: as §1
[15] = system: SF-295; assay: Cytotoxicity against human SF295 cells assessed as cell growth at 10 uM; details: for growth at 10 µM: Homo sapiens, SF-295, read-out: Activity; how it was run: as §1
[16] = system: U-251; assay: Cytotoxicity against human U251 cells assessed as cell growth at 10 uM; details: for growth at 10 µM: Homo sapiens, U-251, read-out: Activity; how it was run: as §1
[17] = system: LOX IMVI; assay: Cytotoxicity against human LOXIMVI cells assessed as cell growth at 10 uM; details: for growth at 10 µM: Homo sapiens, LOX IMVI, read-out: Activity; how it was run: as §1
[18] = system: M14; assay: Cytotoxicity against human M14 cells assessed as cell growth at 10 uM; details: Homo sapiens, M14; read-out: Activity; how it was run: as §1
[19] = system: SK-MEL-2; assay: Cytotoxicity against human SK-MEL-2 cells assessed as cell growth at 10 uM; details: Homo sapiens, SK-MEL-2; read-out: Activity; how it was run: as §1
[20] = system: SK-MEL-28; assay: Cytotoxicity against human SK-MEL-28 cells assessed as cell growth at 10 uM; details: Homo sapiens, SK-MEL-28; read-out: Activity; how it was run: as §1
[21] = system: UACC-257; assay: Cytotoxicity against human UACC257 cells assessed as cell growth at 10 uM; details: Homo sapiens, UACC-257; read-out: Activity; how it was run: as §1
[22] = system: UACC-62; assay: Cytotoxicity against human UACC62 cells assessed as cell growth at 10 uM; details: Homo sapiens, UACC-62; read-out: Activity; how it was run: as §1
[23] = system: IGROV-1; assay: Cytotoxicity against human IGROV1 cells assessed as cell growth at 10 uM; details: Homo sapiens, IGROV-1; read-out: Activity; how it was run: as §1
[24] = system: OVCAR-3; assay: Cytotoxicity against human OVCAR-3 cells assessed as cell growth at 10 uM; details: Homo sapiens, OVCAR-3; read-out: Activity; how it was run: as §1
[25] = system: OVCAR-4; assay: Cytotoxicity against human OVCAR4 cells assessed as cell growth at 10 uM; details: for growth at 10 µM: Homo sapiens, OVCAR-4, read-out: Activity; how it was run: as §1
[26] = system: OVCAR-5; assay: Cytotoxicity against human OVCAR5 cells assessed as cell growth at 10 uM; details: for growth at 10 µM: Homo sapiens, OVCAR-5, read-out: Activity; how it was run: as §1
[27] = system: OVCAR-8; assay: Cytotoxicity against human OVCAR8 cells assessed as cell growth at 10 uM; details: Homo sapiens, OVCAR-8; read-out: Activity; how it was run: as §1
[28] = system: SK-OV-3; assay: Cytotoxicity against human SKOV3 cells assessed as cell growth at 10 uM; details: Homo sapiens, SK-OV-3; read-out: Activity; how it was run: as §1
[29] = system: ACHN; assay: Cytotoxicity against human ACHN cells assessed as cell growth at 10 uM; details: Homo sapiens, ACHN; read-out: Activity; how it was run: as §2
[30] = system: UO-31; assay: Cytotoxicity against human UO31 cells assessed as cell growth at 10 uM; details: Homo sapiens, UO-31; read-out: Activity; how it was run: as §1
[31] = system: PC-3; assay: Cytotoxicity against human PC3 cells assessed as cell growth at 10 uM; details: Homo sapiens, PC-3; read-out: Activity; how it was run: as §1
[32] = system: DU-145; assay: Cytotoxicity against human DU145 cells assessed as cell growth at 10 uM; details: Homo sapiens, DU-145; read-out: Activity; how it was run: as §2
[33] = system: MDA-MB-231; assay: Cytotoxicity against human MDA-MB-231 cells assessed as cell growth at 10 uM; details: Homo sapiens, MDA-MB-231; read-out: Activity; how it was run: as §1
[34] = system: T47D; assay: Cytotoxicity against human T47D cells assessed as cell growth at 10 uM; details: Homo sapiens, T47D; read-out: Activity; how it was run: as §1
[35] = system: MDA-MB-468; assay: Cytotoxicity against human MDA-MB-468 cells assessed as cell growth at 10 uM; details: Homo sapiens, MDA-MB-468; read-out: Activity; how it was run: as §1
[36] = Growth inhibition of human NCI60 cells at 10 uM after 48 hrs by sulforhodamine B assay relative to control; details: for inhibition of growth at 10 µM: Homo sapiens, NCI60, 48 h, read-out: GI
How it was run: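 Single 10 µM dose across the 60-line panel for 48 h, with the same culture, TCA fixation and SRB 515 nm read-out. Inhibition % = 100 − growth %, given as the mean over the 60 cell lines.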

Compound | growth at 10 µM [1] [%] | growth at 10 µM [2] [%] | growth at 10 µM [3] [%] | growth at 10 µM [4] [%] | growth at 10 µM [18] [%] | growth at 10 µM [19] [%] | growth at 10 µM [20] [%] | growth at 10 µM [21] [%] | growth at 10 µM [22] [%] | growth at 10 µM [23] [%] | growth at 10 µM [24] [%] | growth at 10 µM [27] [%] | growth at 10 µM [28] [%] | growth at 10 µM [29] [%] | growth at 10 µM [30] [%] | growth at 10 µM [31] [%] | growth at 10 µM [32] [%] | growth at 10 µM [33] [%] | growth at 10 µM [34] [%] | growth at 10 µM [35] [%] | other results
CC(=O)c1ccc(-c2ccc(-c3ccnc(Nc4cc(C(F)(F)F)cc(C(F)(F)F)c4)n3)cn2)cc1 | 107 | 98.5 | 113 | 112 | 109 | 104 | 95.8 | 102 | 104 | 99.7 | 119 | 96.7 | 93.5 | 103 | 79.3 | 89.8 | 114 | 98.2 | 91.6 | 106 | growth at 10 µM [5]: 100%; growth at 10 µM [6]: 96.5%; growth at 10 µM [7]: 103%; growth at 10 µM [8]: 110%; growth at 10 µM [9]: 92.9%; growth at 10 µM [10]: 110%; growth at 10 µM [11]: 105%; growth at 10 µM [12]: 114%; growth at 10 µM [13]: 109%; growth at 10 µM [14]: 106%; growth at 10 µM [15]: 110%; growth at 10 µM [16]: 101%; growth at 10 µM [17]: 97.8%; growth at 10 µM [25]: 94.6%; growth at 10 µM [26]: 109%; inhibition of growth at 10 µM [36]: -2.21%
CC(=O)c1ccccc1-c1ccc(-c2ccnc(NC(=O)Nc3cc(C(F)(F)F)cc(C(F)(F)F)c3)n2)cn1.Cl |  |  |  |  | 98.2 | 78.8 | 103 | 102 | 94.3 | 91 | 108 | 90.8 | 76.5 | 91 | 75 | 89.9 | 109 | 83.7 | 85.4 | 74.7 | Activity [1]: 98.79%; Activity [2]: 80.11%; Activity [3]: 87.92%; Activity [4]: 90.22%; Activity [5]: 103.94%; Activity [6]: 84.35%; Activity [7]: 92.06%; Activity [8]: 88.27%; Activity [9]: 81.77%; Activity [10]: 95.89%; Activity [11]: 95.08%; Activity [12]: 92.08%; Activity [13]: 95.07%; Activity [14]: 83.42%; Activity [15]: 80.92%; Activity [16]: 86.33%; Activity [17]: 94.42%; Activity [25]: 98.42%; Activity [26]: 81.55%; growth inhibition (GI) [36]: 9.74%
CC(=O)Nc1cccc(-c2ccc(-c3ccnc(NC(=O)Nc4cc(C(F)(F)F)cc(C(F)(F)F)c4)n3)cn2)c1.Cl | 60.1 | 34.8 | 69.2 | -3.2 | 46.5 | 62.1 | -37.6 | 50.5 | 46.6 | 76 | 67.8 | 27.9 | 83.1 | 60.5 | 54.7 | 56.2 | 89.2 | 65.5 | -11.3 | -30.3 | growth at 10 µM [5]: 59.8%; growth at 10 µM [6]: -6.37%; growth at 10 µM [7]: 41.8%; growth at 10 µM [8]: 53.5%; growth at 10 µM [9]: 50.5%; growth at 10 µM [10]: 60.3%; growth at 10 µM [11]: 9.2%; growth at 10 µM [12]: 72.7%; growth at 10 µM [13]: 85.2%; growth at 10 µM [14]: 83.6%; growth at 10 µM [15]: 49%; growth at 10 µM [16]: -25.4%; growth at 10 µM [17]: 49.4%; growth at 10 µM [25]: 7.08%; growth at 10 µM [26]: 93.5%; inhibition of growth at 10 µM [36]: 50.9%
